KCNK9 block = blocks the human KCNK9 two-pore domain potassium channel; Q9NPC2; HEK293 KCNK9, FluxOR thallium flux fluorescence; stronger effect = lower value; B-score at 10 µM; 310,000 compounds, 1.2% hits;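 active = ratio B-score over 3 SD below the library mean, with starting fluorescence within 5 SD of its mean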;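 also: negative B-score means less thallium flux so channel inhibition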
KCNQ1 inh = blocks the human KCNQ1 potassium channel; P51787; CHO-K1 KCNQ1, FluxOR thallium flux fluorescence; stronger effect = higher value; B-score at 10 µM; 310,000 compounds, 1.3% hits;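 active = compounds whose thallium flux B-score, printed positive for inhibition, exceeds three library SD while starting fluorescence stays within three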;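 also: channel opened by potassium depolarization with thallium stimulus after 20 min compound exposure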
KCNQ1 pot = potentiates or activates the human KCNQ1 potassium channel; P51787; CHO-K1 KCNQ1, thallium flux FluxOR fluorescence; stronger effect = higher value; B-score at 10 µM; 310,000 compounds, 0.35% hits;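 active = fluorescence ratio B-score, a plate-corrected score, at least three library SD, with initial intensity B-score within 5 SD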
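Assay system: CHO-K1 cells stably expressing KCNQ1; Medium: assay buffer with matched DMSO; Also added: K+/Tl+ depolarizing stimulus; Dosing: single dose; Timing: dye 90 min, compound 20 min, room temperature; Measured by: kinetic FluxOR thallium fluorescence, 10-s 1-Hz baseline, 110-s post-stimulus read; Read-out: peak-minus-minimum fluorescence over initial fluorescence, negative-control normalized, B-scored.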
KCNK3 inh = human KCNK3 channel inhibition, primary screen. CHO-KCNK3 thallium flux, FluxOR fluorescence; stronger effect = lower value. 340,000 compounds, 0.84% hits. B-score at 10 µM. O14649;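 active = B-score under library mean minus 4 SD, starting fluorescence ratio at most library mean plus 5 SD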;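 also: more negative B-score means stronger inhibition of thallium flux through KCNK3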
KCC2 mod = modulates chloride dependent transport by human KCC2 | AID 1456 | 190,000 compounds, 2.2% hits | KCC2 cells, thallium flux FluoZin-2 fluorescence | B-score of Tl+ flux slope (higher = more flux/activation; lower = inhibition) at 10 µM;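 active = thallium flux slope and its plate-corrected score both differing from the plate sample mean at a set confidence after two filtering rounds, in either direction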;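 also: slope of fluorescence scaled to starting intensity during 10 to 20 s after thallium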
hERG protect = compounds protecting human hERG from proarrhythmic drug block; Q12809; CHO-hERG, FluxOR thallium flux, dofetilide IC70 present; activation (rescue from dofetilide block), less the hit threshold, % at 10 µM; 310,000 compounds, 0.51% hits; AID 1511;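 active = activation above the mean of controls blocked by dofetilide plus 5 SD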;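 also: thallium influx through hERG after potassium depolarization seen as dye fluorescence rise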
KCNK9 inh conf = human KCNK9 inhibitor confirmation; shares compounds with KCNK9 block; HEK293 KCNK9 cells, FluxOR thallium flux fluorescence; inhibition, % at 10 µM; 4,900 compounds, 43% hits;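 active = thallium signal inhibited by more than 5 SD of the compound-free buffer control wells, on both duplicate plates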
Kir21 sel = mouse Kir2.1 off-target activity of KCNK9 modulators. AID 492993. Kir2.1 cells, FluxOR thallium flux fluorescence. 4,900 compounds, 4% hits. inhibition, % at 10 µM. shares compounds with KCNK9 block;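 active = thallium signal drop more than 5 SD beyond the mean of the no-compound control wells, seen in both duplicate plates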;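 also: signal is fluorescence rise after thallium addition divided by baseline fluorescence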
Target sequence (P35561 whole entry, looked up): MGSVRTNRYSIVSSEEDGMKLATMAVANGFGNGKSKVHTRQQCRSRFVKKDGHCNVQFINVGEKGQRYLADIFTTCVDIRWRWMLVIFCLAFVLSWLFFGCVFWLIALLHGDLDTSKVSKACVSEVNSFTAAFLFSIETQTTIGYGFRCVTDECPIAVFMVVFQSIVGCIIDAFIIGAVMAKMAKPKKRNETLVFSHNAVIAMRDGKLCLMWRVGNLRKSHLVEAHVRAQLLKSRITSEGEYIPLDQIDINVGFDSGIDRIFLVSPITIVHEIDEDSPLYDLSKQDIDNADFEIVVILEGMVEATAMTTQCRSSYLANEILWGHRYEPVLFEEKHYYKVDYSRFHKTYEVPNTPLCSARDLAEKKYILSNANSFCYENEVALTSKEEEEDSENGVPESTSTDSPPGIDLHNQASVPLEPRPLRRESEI
HEK293 Tl ctr = second counter-screen for KCNK9 modulators: effect in non-induced cells. shares compounds with KCNK9 block. non-induced KCNK9-HEK293, FluxOR thallium flux. inhibition, % at 10 µM. 4,900 compounds, 40% hits. AID 492997;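 active = thallium signal drop beyond 5 SD of the untreated control mean, on both duplicate plates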
Hits are given with their value. In the library only some 4.1% were active in any assay of this set; here they are far more common.

Screening COc1ccc(NC(=O)COC(=O)c2cccn2C)cc1S(=O)(=O)N1CCCCC1 returned KCNK3 inh inactive.
Cc1ccc(SCCC(=O)NNC(=O)c2ccccc2F)cc1 was read as KCNK3 inh inactive.
Screening CCOc1ccc(/C=C2\SC(=S)N(CCC(=O)Nc3cccc(C(=O)O)c3)C2=O)cc1 returned KCNK9 block inactive, KCNQ1 inh inactive, KCNQ1 pot inactive, KCNK3 inh inactive, hERG protect inactive, KCNK9 inh conf inactive, Kir21 sel inactive and HEK293 Tl ctr inactive.
COc1ccc(/C=C/C(=O)O)cc1S(=O)(=O)NCc1cccnc1 was read as KCNK9 block inactive, KCNQ1 inh inactive, KCNQ1 pot inactive, KCNK3 inh inactive and hERG protect inactive.
Screening COc1ccc(-c2csc3nc(-c4ccccc4OC)oc(=O)c23)cc1 returned KCNK9 block -11.1, KCNQ1 inh inactive, KCNQ1 pot inactive, KCNK3 inh inactive, KCC2 mod inactive, hERG protect inactive, KCNK9 inh conf 71.5%, Kir21 sel inactive and HEK293 Tl ctr inactive.
`COc1ccc(C2NC(=O)CCC2[N+](=O)[O-])cc1OC` (stereo not drawn) gave KCNK9 block -15, KCNQ1 inh inactive, KCNQ1 pot inactive, KCNK3 inh inactive, hERG protect inactive, KCNK9 inh conf inactive, Kir21 sel inactive and HEK293 Tl ctr inactive.
For COc1ccc(-c2noc(CSc3nnc(Cc4ccccc4)n3-c3cccc(C)c3)n2)cc1OC the results were KCNK9 block inactive, KCNQ1 inh inactive, KCNQ1 pot inactive, KCNK3 inh inactive, KCC2 mod inactive and hERG protect inactive.
For Cc1ccccc1CC1(CO)CCCN(C(=O)c2cccc(Cl)c2)C1 (stereo not drawn) the results were KCNK9 block inactive, KCNQ1 inh inactive, KCNQ1 pot inactive, KCNK3 inh inactive, KCC2 mod inactive, hERG protect inactive, KCNK9 inh conf inactive, Kir21 sel inactive and HEK293 Tl ctr 23.5%.
Screening CC1(C)CCc2cc(-c3ccnc(=S)[nH]3)ccc2O1 returned KCNK9 block inactive, KCNQ1 inh inactive, KCNQ1 pot inactive, KCNK3 inh inactive and hERG protect inactive.
Screening COc1ccc(CNC(=O)C(c2ccc(C)cc2)N(Cc2cccs2)C(=O)c2ccc3c(c2)OCCO3)cc1 (stereo not drawn) returned KCNK9 block inactive, KCNQ1 inh inactive, KCNQ1 pot inactive, KCNK3 inh inactive, KCC2 mod inactive, hERG protect inactive, KCNK9 inh conf inactive, Kir21 sel inactive and HEK293 Tl ctr inactive.
Screening Cc1ccc(CSc2nc3ccccc3c(=O)[nH]2)cc1 returned KCNK9 block -9, KCNQ1 inh inactive, KCNQ1 pot inactive, KCNK3 inh inactive, KCC2 mod inactive, hERG protect inactive, KCNK9 inh conf inactive, Kir21 sel inactive and HEK293 Tl ctr 29.0%.
For COCCn1c(C)cc(/C=C2\NC(=S)N(C)C2=O)c1C the results were KCNK9 block inactive, KCNQ1 inh inactive, KCNQ1 pot inactive, KCNK3 inh inactive, KCC2 mod inactive and hERG protect inactive.
`CO/N=C(\c1nonc1N)N1CCN(c2ccc(Cl)cc2[N+](=O)[O-])CC1` gave KCNK9 block -8.27, KCNQ1 inh inactive, KCNQ1 pot inactive, KCNK3 inh inactive, KCC2 mod inactive, hERG protect inactive, KCNK9 inh conf 31.5%, Kir21 sel inactive and HEK293 Tl ctr 39.0%.
CC1(N=Cc2cc(Cl)ccc2O)COP(=O)(NC2CCCC2)OC1 (stereo not drawn) was read as KCNK3 inh inactive.
For COCCN1C(=O)C(C(=O)OC)CC2=C1CC(C)(C)CC2=O (stereo not drawn) the results were KCNK3 inh inactive.

Source: PubChem (several laboratories)
